Data set [1] has as its target Sodium channel protein type 10 subunit alpha (Rattus norvegicus, UniProt Q62968). In words: Modulator activity at rat Nav1.8 expressed in Xenopus laevis oocytes assessed as elicitation in sodium current measured after 1 to 4 days by two-electrode voltage clamp assay. The class given is cell-based. As to conditions: oocyte; call rule not given here. The method in brief: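 Channel cRNA transcribed from linearized plasmid; 50 nL at 1 ng/nL injected into stage V–VI oocytes. Oocytes held in 96 mM NaCl, 2 mM KCl, 1.8 mM CaCl2, 2 mM MgCl2, 5 mM HEPES pH 7.4 with gentamycin. TEVC at 18–22 °C in the same solution, electrodes 3 M KCl, 0.8–1.5 MΩ. Currents filtered 1 kHz, sampled 20 kHz. EC50 from Hill equation fit.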
Background: Two-electrode voltage clamp holds a large cell at a set potential and records current.

Data set [2] concerns the target Sodium channel protein type 8 subunit alpha (Mus musculus, UniProt Q9WTU3). Nature of the data set: Modulator activity at mouse Nav1.6 expressed in Xenopus laevis oocytes assessed as elicitation in sodium current measured after 1 to 4 days by two-electrode voltage clamp assay. It is filed as cell-based, Oocyte. The method in brief: (§1)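 Channel cRNA, with auxiliary subunits rβ1, hβ1 or TipE, transcribed from linearized plasmids; 50 nL of 1 ng/nL injected into stage V–VI X. laevis oocytes, kept in 96 mM NaCl, 2 mM KCl, 1.8 mM CaCl2, 2 mM MgCl2, 5 mM HEPES pH 7.4 with gentamycin. Two-electrode voltage clamp at 18–22 °C in same bath solution; 3 M KCl electrodes of 0.8–1.5 MΩ; currents filtered at 1 kHz, sampled at 20 kHz. EC50 from Hill equation fit.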

Data set [3] deals with Sodium channel protein type 9 subunit alpha (Homo sapiens, UniProt Q15858). Nature of the data set: Modulator activity at human Nav1.7 expressed in Xenopus laevis oocytes assessed as elicitation in sodium current measured after 1 to 4 days by two-electrode voltage clamp assay. The class given is cell-based, Oocyte. An outline of the steps: as §1
Data set [4] concerns the target Sodium channel protein type 3 subunit alpha (Rattus norvegicus, UniProt P08104). Nature of the data set: Modulator activity at rat Nav1.3 expressed in Xenopus laevis oocytes assessed as elicitation in sodium current measured after 1 to 4 days by two-electrode voltage clamp assay. The class given is cell-based, Oocyte. The method in brief: as §1
Data set [5] is described as follows: Toxicity in Artemia salina assessed as mortality incubated for 24 hrs in dark by microwell assay. It is filed as organism-based. The method in brief:
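Nauplii hatched from cysts in aerated artificial seawater (33 g/L), harvested at 24 h, RT. Peptide at 0.003–300 μM in water, in duplicate wells with water control, plus 10–15 nauplii in salt water. Dead and immobilized nauplii counted under a microscope, then the rest killed with MeOH and all counted. % dead or immobilized per well; EC50 by nonlinear regression.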

For data set [6], the target named is Sodium channel protein type 4 subunit alpha (Rattus norvegicus, UniProt P15390). Nature of the data set: Modulator activity at rat Nav1.4 expressed in Xenopus laevis oocytes assessed as elicitation in sodium current measured after 1 to 4 days by two-electrode voltage clamp assay. The class given is cell-based, Oocyte. The method in brief:
as §1

Data set [7] has as its target Sodium channel protein type 5 subunit alpha (Homo sapiens, UniProt Q14524). Nature of the data set: Modulator activity at human Nav1.5 expressed in Xenopus laevis oocytes assessed as elicitation in sodium current measured after 1 to 4 days by two-electrode voltage clamp assay. The class given is cell-based, Oocyte. An outline of the steps:
as §1

A short description of data set [8]: Modulator activity at german cockroach Nav1 expressed in Xenopus laevis oocytes assessed as elicitation in sodium current measured after 1 to 4 days by two-electrode voltage clamp assay. It is filed as cell-based. As to conditions: Blattella germanica, Oocyte. The method in brief:
as §1

In data set [9] the target is Sodium channel protein type 2 subunit alpha (Rattus norvegicus, UniProt P04775). In words: Modulator activity at rat Nav1.2 expressed in Xenopus laevis oocytes assessed as elicitation in sodium current measured after 1 to 4 days by two-electrode voltage clamp assay. The class given is cell-based, Oocyte. The method in brief: as §1
Sodium channel protein type 2 subunit alpha, sequence (P04775 whole entry): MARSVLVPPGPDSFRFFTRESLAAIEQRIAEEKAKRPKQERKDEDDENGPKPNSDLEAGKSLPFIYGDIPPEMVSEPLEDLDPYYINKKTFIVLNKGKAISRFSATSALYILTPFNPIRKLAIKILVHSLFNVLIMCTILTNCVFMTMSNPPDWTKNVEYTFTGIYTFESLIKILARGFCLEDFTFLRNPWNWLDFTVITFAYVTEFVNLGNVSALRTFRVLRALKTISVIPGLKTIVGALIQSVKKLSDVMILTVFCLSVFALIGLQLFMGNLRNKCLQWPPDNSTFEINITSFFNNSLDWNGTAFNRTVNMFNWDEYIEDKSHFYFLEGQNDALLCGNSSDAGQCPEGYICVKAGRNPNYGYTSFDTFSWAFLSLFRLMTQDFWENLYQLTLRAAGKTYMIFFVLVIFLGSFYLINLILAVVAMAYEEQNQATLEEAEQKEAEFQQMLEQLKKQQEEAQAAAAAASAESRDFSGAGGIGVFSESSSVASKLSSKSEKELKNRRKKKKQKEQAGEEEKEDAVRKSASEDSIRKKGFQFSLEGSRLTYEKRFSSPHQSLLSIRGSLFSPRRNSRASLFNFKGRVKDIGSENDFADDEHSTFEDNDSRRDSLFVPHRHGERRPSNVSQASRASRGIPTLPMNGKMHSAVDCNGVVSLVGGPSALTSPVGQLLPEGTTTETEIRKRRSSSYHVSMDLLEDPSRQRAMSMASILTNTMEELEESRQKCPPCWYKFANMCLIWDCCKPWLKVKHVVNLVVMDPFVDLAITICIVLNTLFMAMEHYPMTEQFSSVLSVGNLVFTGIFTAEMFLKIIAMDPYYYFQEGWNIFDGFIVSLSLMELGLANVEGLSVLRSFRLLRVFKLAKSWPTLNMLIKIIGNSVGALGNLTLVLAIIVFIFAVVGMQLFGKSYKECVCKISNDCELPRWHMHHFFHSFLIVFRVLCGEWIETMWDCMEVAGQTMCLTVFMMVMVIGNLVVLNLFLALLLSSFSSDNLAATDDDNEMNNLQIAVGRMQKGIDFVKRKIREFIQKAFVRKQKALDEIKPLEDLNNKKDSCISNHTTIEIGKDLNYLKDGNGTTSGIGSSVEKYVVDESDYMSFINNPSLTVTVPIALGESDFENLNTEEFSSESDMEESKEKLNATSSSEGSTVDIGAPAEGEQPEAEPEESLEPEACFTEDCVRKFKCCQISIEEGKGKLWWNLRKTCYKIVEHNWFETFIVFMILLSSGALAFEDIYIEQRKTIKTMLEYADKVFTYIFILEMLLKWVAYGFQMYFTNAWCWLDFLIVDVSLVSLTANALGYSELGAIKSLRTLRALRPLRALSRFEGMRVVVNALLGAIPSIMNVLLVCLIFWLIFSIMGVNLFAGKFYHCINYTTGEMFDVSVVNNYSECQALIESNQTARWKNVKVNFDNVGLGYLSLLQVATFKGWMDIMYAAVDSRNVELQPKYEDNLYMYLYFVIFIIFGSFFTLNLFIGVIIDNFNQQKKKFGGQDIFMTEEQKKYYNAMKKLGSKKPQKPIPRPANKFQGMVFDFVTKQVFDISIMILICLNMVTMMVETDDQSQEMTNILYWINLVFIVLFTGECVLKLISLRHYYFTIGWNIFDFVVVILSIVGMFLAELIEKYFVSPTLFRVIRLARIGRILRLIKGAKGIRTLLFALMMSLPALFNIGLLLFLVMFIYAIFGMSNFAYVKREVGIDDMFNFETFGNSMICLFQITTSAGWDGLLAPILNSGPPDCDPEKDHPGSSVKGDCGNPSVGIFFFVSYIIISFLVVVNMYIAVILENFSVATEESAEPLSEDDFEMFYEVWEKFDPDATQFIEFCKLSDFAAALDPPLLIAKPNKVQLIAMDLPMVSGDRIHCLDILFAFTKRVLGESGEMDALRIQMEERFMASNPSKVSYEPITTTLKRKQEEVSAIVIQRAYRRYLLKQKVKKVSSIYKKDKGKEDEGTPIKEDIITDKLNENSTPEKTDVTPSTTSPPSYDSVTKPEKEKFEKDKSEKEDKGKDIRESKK
The target in data set [10] is Sodium channel protein type 1 subunit alpha (Homo sapiens, UniProt P35498). In words: Modulator activity at human Nav1.1 expressed in Xenopus laevis oocytes assessed as elicitation in sodium current measured after 1 to 4 days by two-electrode voltage clamp assay. It is filed as cell-based, Oocyte. An outline of the steps: as §1

pEC50: −log10 of the molar value.

Sodium channel protein type 5 subunit alpha, sequence (Q14524 whole entry): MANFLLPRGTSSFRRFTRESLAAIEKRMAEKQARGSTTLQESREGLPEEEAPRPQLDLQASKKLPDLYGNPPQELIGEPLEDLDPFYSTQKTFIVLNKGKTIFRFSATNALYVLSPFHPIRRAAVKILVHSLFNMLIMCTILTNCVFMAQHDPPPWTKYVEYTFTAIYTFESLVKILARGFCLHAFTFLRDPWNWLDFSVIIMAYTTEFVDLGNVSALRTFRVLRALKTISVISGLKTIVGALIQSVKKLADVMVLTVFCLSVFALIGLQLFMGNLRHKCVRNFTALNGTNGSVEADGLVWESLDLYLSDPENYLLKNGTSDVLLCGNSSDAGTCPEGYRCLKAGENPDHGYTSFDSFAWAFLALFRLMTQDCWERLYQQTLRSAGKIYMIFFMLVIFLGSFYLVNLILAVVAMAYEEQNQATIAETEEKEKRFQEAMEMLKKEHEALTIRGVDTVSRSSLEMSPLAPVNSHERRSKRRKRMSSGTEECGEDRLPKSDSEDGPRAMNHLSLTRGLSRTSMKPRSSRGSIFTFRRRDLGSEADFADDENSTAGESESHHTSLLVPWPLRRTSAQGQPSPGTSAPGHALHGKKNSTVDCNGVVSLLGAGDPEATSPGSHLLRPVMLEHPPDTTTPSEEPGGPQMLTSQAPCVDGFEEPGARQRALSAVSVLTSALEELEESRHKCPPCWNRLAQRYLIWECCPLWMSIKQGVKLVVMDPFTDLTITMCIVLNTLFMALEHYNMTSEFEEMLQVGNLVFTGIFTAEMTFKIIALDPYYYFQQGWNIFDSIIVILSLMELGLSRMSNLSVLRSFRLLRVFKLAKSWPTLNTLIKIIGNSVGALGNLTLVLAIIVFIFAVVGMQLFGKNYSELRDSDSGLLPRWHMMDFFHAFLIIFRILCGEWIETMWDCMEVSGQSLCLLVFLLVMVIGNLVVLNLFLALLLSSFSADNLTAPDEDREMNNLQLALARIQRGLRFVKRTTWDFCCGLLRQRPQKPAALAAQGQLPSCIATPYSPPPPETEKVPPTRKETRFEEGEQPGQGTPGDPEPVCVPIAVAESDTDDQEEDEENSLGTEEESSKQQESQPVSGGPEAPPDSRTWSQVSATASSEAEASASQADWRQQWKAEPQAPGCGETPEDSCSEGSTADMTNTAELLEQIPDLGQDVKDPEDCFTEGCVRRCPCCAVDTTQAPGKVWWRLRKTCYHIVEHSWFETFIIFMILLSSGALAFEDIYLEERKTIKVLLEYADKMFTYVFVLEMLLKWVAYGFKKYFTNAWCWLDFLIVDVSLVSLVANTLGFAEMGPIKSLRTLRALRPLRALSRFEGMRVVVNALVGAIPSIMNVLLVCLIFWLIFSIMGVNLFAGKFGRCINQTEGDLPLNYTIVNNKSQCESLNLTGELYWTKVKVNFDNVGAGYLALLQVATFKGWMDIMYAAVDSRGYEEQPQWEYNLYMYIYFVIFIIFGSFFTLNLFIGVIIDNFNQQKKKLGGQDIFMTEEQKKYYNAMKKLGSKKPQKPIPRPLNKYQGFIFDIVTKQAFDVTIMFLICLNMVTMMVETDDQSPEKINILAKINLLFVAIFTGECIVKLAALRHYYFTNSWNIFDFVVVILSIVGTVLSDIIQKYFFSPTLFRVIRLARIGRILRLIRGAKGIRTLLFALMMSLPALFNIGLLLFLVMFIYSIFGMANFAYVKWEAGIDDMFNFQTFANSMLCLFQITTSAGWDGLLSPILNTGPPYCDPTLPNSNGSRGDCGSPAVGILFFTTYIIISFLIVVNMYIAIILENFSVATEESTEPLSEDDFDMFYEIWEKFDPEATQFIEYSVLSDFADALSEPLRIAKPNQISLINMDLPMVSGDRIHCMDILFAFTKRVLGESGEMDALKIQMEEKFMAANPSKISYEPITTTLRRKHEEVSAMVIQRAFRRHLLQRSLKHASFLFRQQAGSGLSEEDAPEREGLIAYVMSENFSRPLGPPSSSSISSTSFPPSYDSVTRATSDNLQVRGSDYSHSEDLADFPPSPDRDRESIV

As to `CC[C@H](C)[C@@H]1NC(=O)[C@@H](NC(=O)CN)CSSC[C@@H]2NC(=O)[C@@H]3CSSC[C@@H](C(=O)N[C@@H](CC(N)=O)C(=O)N4C[C@@H](O)C[C@H]4C(=O)N4C[C@@H](O)C[C@H]4C(=O)N[C@@H](CC(N)=O)C(=O)N[C@@H](CCC(N)=O)C(=O)O)NC(=O)[C@H](CCCCN)NC(=O)[C@H](Cc4ccccc4)NC(=O)[C@H](CC(N)=O)NC(=O)[C@H](Cc4c[nH]c5ccccc45)NC(=O)CNC(=O)[C@H](CSSC[C@H](NC(=O)[C@H](Cc4ccccc4)NC(=O)[C@H](CO)NC(=O)CNC(=O)[C@H]([C@@H](C)O)NC(=O)[C@H](CO)NC1=O)C(=O)N[C@@H]([C@@H](C)O)C(=O)N[C@@H](CC(C)C)C(=O)N[C@@H](CO)C(=O)N[C@@H](CCCCN)C(=O)NCC(=O)N3)NC(=O)[C@H](CC(N)=O)NC(=O)[C@H](CCCCN)NC(=O)[C@H]([C@@H](C)O)NC2=O`, the EC50 (commonly the concentration at which the effect is half-maximal) in [1] is reported as “Not Active”. For the same compound, the pEC50 (as a rule, the EC50 on a negative log10 scale, so that one unit is a factor of ten) in data set [2] was 6.91; in [3] it was 7.09; in data set [4], 7.89; in [6], 7.84; in data set [7], 7.56; in data set [8], 7.95. In addition, the values for the pEC50 in [9] and in data set [10] were 6.87 and 7.04, respectively. The EC50 at 24 h in data set [5] stood at 400 nM.

Regarding `CC[C@H](C)[C@@H]1NC(=O)[C@@H](NC(=O)CN)CSSC[C@@H]2NC(=O)[C@@H]3CSSC[C@@H](C(=O)N[C@@H](CC(N)=O)C(=O)N4C[C@@H](O)C[C@H]4C(=O)N4C[C@@H](O)C[C@H]4C(=O)N[C@@H](CC(N)=O)C(=O)N[C@@H](CCC(N)=O)C(=O)O)NC(=O)[C@H](Cc4cnc[nH]4)NC(=O)[C@H](Cc4ccccc4)NC(=O)[C@H](CC(N)=O)NC(=O)[C@H](Cc4c[nH]c5ccccc45)NC(=O)CNC(=O)[C@H](CSSC[C@H](NC(=O)[C@H](Cc4ccccc4)NC(=O)[C@H](CO)NC(=O)CNC(=O)[C@H]([C@@H](C)O)NC(=O)[C@H](CCCCN)NC1=O)C(=O)N[C@@H]([C@@H](C)O)C(=O)N[C@@H](CC(C)C)C(=O)N[C@@H](CO)C(=O)N[C@@H](CCCCN)C(=O)NCC(=O)N3)NC(=O)[C@H](CC(N)=O)NC(=O)[C@H](CCCCN)NC(=O)[C@H]([C@@H](C)O)NC2=O`, in data set [1], the half-maximal effective concentration (EC50) entry is given as “Not Active”. For the same compound, the negative-log EC50 (pEC50) was 7.44 in data set [2]; 7.01 in data set [3]; 6.98 in data set [4]; 7.33 in data set [6]; 6.67 in data set [7]; 8.59 in data set [8]. The pEC50 was 7.61 in data set [9] and 8.10 in data set [10]. Further, in [5], the EC50 at 24 h worked out at 2800 nM.

For `CC[C@H](C)[C@@H]1NC(=O)[C@@H](NC(=O)CN)CSSC[C@@H]2NC(=O)[C@@H]3CSSC[C@@H](C(=O)N[C@@H](CC(N)=O)C(=O)N4C[C@@H](O)C[C@H]4C(=O)N4C[C@@H](O)C[C@H]4C(=O)N[C@@H](CC(N)=O)C(=O)N[C@@H](CCC(N)=O)C(=O)O)NC(=O)[C@H](CCCCN)NC(=O)[C@H](Cc4ccccc4)NC(=O)[C@H](CC(N)=O)NC(=O)[C@H](Cc4c[nH]c5ccccc45)NC(=O)CNC(=O)[C@H](CSSC[C@H](NC(=O)[C@H](C(C)C)NC(=O)[C@H](CO)NC(=O)CNC(=O)[C@H]([C@@H](C)O)NC(=O)[C@H](C)NC1=O)C(=O)N[C@@H]([C@@H](C)O)C(=O)N[C@@H](CC(C)C)C(=O)N[C@@H](CO)C(=O)N[C@@H](CCCCN)C(=O)NCC(=O)N3)NC(=O)[C@H](CC(N)=O)NC(=O)[C@H](CCCCN)NC(=O)[C@H]([C@@H](C)O)NC2=O`, the EC50 result in [1] is reported as “Not Active”. Also, the pEC50 in [2] was 5.87; in data set [3], 5.89; in [4] it was 6.89; in [6] it was 5.94; in data set [7] it was 6.83; in data set [8], 7.06. Moreover, the values for the pEC50 in data set [9] and in [10] were 7.01 and 6.90, respectively. The EC50 at 24 h in data set [5] was determined as 2900 nM.

Regarding `CC[C@H](C)[C@@H]1NC(=O)[C@@H](NC(=O)CN)CSSC[C@@H]2NC(=O)[C@@H]3CSSC[C@@H](C(=O)N[C@@H](CC(N)=O)C(=O)N[C@H](CCCCN)C(=O)N4C[C@@H](O)C[C@H]4C(=O)N[C@@H](CC(N)=O)C(=O)N[C@@H](CCC(N)=O)C(=O)O)NC(=O)[C@H](Cc4cnc[nH]4)NC(=O)[C@H](Cc4ccccc4)NC(=O)[C@H](CC(N)=O)NC(=O)[C@H](Cc4c[nH]c5ccccc45)NC(=O)CNC(=O)[C@H](CSSC[C@H](NC(=O)[C@H](CCSC)NC(=O)[C@H](CO)NC(=O)CNC(=O)[C@H](C(C)C)NC(=O)[C@@H]4CCCN4C1=O)C(=O)N[C@@H]([C@@H](C)O)C(=O)N[C@@H](CC(C)C)C(=O)N[C@@H](CO)C(=O)N[C@@H](CC(N)=O)C(=O)NCC(=O)N3)NC(=O)[C@H](CC(N)=O)NC(=O)[C@H](CCCCN)NC(=O)[C@H]([C@@H](C)O)NC2=O`, the EC50 entry in [1] was “Not Active”. Further, the pEC50 in data set [2] (oocyte) was 6.83; in data set [3] (oocyte) it was 6.89; in [4] (oocyte) it was 6.77; in [6] (oocyte) it was 6.09; in [7] (oocyte), 6.81; in data set [8], 8.02. Moreover, the figures for the pEC50 in data set [9] (oocyte) and in data set [10] (oocyte) were 7.30 and 6.77, respectively. In addition, the EC50 at 24 h in [5] was 6100 nM.

Consider `CC[C@H](C)[C@@H]1NC(=O)[C@@H](NC(=O)CN)CSSC[C@@H]2NC(=O)[C@@H]3CSSC[C@@H](C(=O)N[C@@H](CC(N)=O)C(=O)N4C[C@@H](O)C[C@H]4C(=O)N4C[C@@H](O)C[C@H]4C(=O)N[C@@H](CC(N)=O)C(=O)N[C@@H](CCC(N)=O)C(=O)O)NC(=O)[C@H](CCCCN)NC(=O)[C@H](Cc4ccccc4)NC(=O)[C@H](CC(N)=O)NC(=O)[C@H](Cc4c[nH]c5ccccc45)NC(=O)CNC(=O)[C@H](CSSC[C@H](NC(=O)CNC(=O)[C@H](CO)NC(=O)CNC(=O)[C@H]([C@@H](C)O)NC(=O)[C@H](CCCCN)NC1=O)C(=O)N[C@@H]([C@@H](C)O)C(=O)N[C@@H](CC(C)C)C(=O)N[C@@H](CO)C(=O)N[C@@H](CCCCN)C(=O)NCC(=O)N3)NC(=O)[C@H](CC(N)=O)NC(=O)[C@H](CCCCN)NC(=O)[C@H]([C@@H](C)O)NC2=O`, for which, in data set [1], the EC50 entry was “Not Active”. In addition, the pEC50 was 7.03 in data set [2]; 6.99 in data set [3]; 6.86 in data set [4]; 6.82 in data set [6]; 6.96 in data set [7]; 7.01 in data set [8]. Besides, the negative-log EC50 (pEC50) was 6.86 in [9] and 6.90 in [10]. For the same compound, the EC50 at 24 h in [5] turned out to be 4700 nM.

As for `CC[C@H](C)[C@@H]1NC(=O)[C@@H](NC(=O)CN)CSSC[C@@H]2NC(=O)[C@@H]3CSSC[C@@H](C(=O)N[C@@H](CC(N)=O)C(=O)N4C[C@@H](O)C[C@H]4C(=O)N4C[C@@H](O)C[C@H]4C(=O)N[C@@H](CC(N)=O)C(=O)N[C@@H](CCC(N)=O)C(=O)O)NC(=O)[C@H](Cc4cnc[nH]4)NC(=O)[C@H](Cc4ccccc4)NC(=O)[C@H](CC(N)=O)NC(=O)[C@H](Cc4c[nH]c5ccccc45)NC(=O)CNC(=O)[C@H](CSSC[C@H](NC(=O)[C@H](Cc4ccccc4)NC(=O)[C@H](CO)NC(=O)CNC(=O)[C@H]([C@@H](C)O)NC(=O)[C@H](C)NC1=O)C(=O)N[C@@H]([C@@H](C)O)C(=O)N[C@@H](CC(C)C)C(=O)N[C@@H](CO)C(=O)N[C@@H](CCCCN)C(=O)NCC(=O)N3)NC(=O)[C@H](CC(N)=O)NC(=O)[C@H](CCCCN)NC(=O)[C@H]([C@@H](C)O)NC2=O`, in [1], the EC50 entry is reported as “Not Active”. In addition, the pEC50 in data set [2] was 7.17; in data set [3], 7.14; in [4], 8.03; in [6], 7.81; in data set [7], 6.88; in data set [8], 8.11. For the same compound, the pEC50 in data set [9] was 6.81; in data set [10], 6.99. Moreover, the EC50 at 24 h in data set [5] worked out at 400 nM.

These data come from ChEMBL document CHEMBL5036335, “Functional Characterization of the Nemertide α Family of Peptide Toxins” (J Nat Prod, 2021).
